Source: ChEMBL document CHEMBL3739337, “Alkaloids with Different Carbon Units from Myrioneuron faberi” (J Nat Prod, 2015)

How the values were obtained:
[1] = Cytotoxicity against human Huh7.5 cells; format: cell-based, Huh-7
Outline: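 Huh7.5 human liver cells grown in DMEM with 10% inactivated fetal bovine serum and 1% penicillin–streptomycin at 37 °C, 5% CO2.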

Hepatitis C virus = test: Antiviral activity against chimeric HCV FL-J6/JFH/JC1 infected in human Huh7.5 cells assessed as reduction of intracellular viral RNA level after 72 hrs by RT-PCR assay; format: functional, organism-based, Hepacivirus hominis; settings: FL-J6/JFH/JC1, Huh-7, 72 h
Outline: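 Huh7.5 cells in DMEM with 10% inactivated FBS at 37 °C, 5% CO2, seeded at 3 × 10^4 cells/cm2. After 24 h they were infected (about 45 IU per cell) and given compound or solvent control at the same time. At 72 h, intracellular HCV RNA was measured against GAPDH by one-step RT-PCR (2ΔΔCT). EC50 was derived by the Reed and Muench method.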

[2] = Therapeutic index, ratio of CC50 for human Huh7.5 cells to EC50 for chimeric HCV FL-J6/JFH/JC1 infected in human Huh7.5 cells; format: cell-based, Huh-7; settings: read-out: Ratio CC50/EC50

COC[C@@H]1CCCN2C[C@@H]3CCC[C@H]4CC(C=O)=CN([C@H]43)[C@@H]12
CC50 [1]: > 100 µM | EC50 (Hepatitis C virus): 0.92 µM | selectivity ratio [2]: > 109

O=CC1=CN2[C@@H]3[C@@H](CCC[C@H]3CN3CCCC[C@@H]32)C1
CC50 [1]: > 100 µM | EC50 (Hepatitis C virus): 3.27 µM | selectivity ratio [2]: > 30.6

O=C1CC[C@@H]2CCC[C@H]3CN4CCCC[C@H]4N1[C@H]23
CC50 [1]: > 100 µM | EC50 (Hepatitis C virus): 30.6 µM | selectivity ratio [2]: > 3.3

C1C[C@H]2CCCN3[C@H]2[C@@H](C1)CN1CCCC[C@@H]13
CC50 [1]: 95.9 µM | EC50 (Hepatitis C virus): 7.35 µM | selectivity ratio [2]: 13

O=C1CC[C@@H]2CCC[C@H]3CN4CCC[C@H](C[C@H]5CCCN6C[C@@H]7CCC[C@H]8CCC(=O)N([C@H]87)[C@H]56)[C@H]4N1[C@H]23
CC50 [1]: > 100 µM | EC50 (Hepatitis C virus): 10.5 µM | selectivity ratio [2]: > 9.5

CCC[C@H](NC(=O)[C@@H]1[C@H]2CCC[C@H]2CN1C(=O)[C@@H](NC(=O)[C@@H](NC(=O)c1cnccn1)C1CCCCC1)C(C)(C)C)C(=O)C(=O)NC1CC1 [TELAPREVIR]
CC50 [1]: 47.8 µM | EC50 (Hepatitis C virus): 0.129 µM | selectivity ratio [2]: 371
